The full list was thinned out, with hits kept by preference.
ABCB6 inh MLPCN – ABCB6 transporter inhibitors, primary screen, K562-ABCB6 cells, flow cytometry, MLPCN library. AID 602162, 2011. fluorescence ratio to DMSO, % at 10 µM. hit rate 0.19% among 360,000. K562-ABCB6 porphyrin accumulation, 1 h; hits give low values. ATP-binding cassette sub-family B member 6 (Homo sapiens), Q9NP58;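 active = fluorescence ratio to DMSO below 75%, the collection mean minus 3 SD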;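 also: signal is porphyrin accumulated inside mitochondria; 100% equals median channel fluorescence of DMSO control wells; lower ratio means ABCB6 inhibition with less porphyrin fluorescence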
Target sequence (Q9NP58 whole entry, looked up): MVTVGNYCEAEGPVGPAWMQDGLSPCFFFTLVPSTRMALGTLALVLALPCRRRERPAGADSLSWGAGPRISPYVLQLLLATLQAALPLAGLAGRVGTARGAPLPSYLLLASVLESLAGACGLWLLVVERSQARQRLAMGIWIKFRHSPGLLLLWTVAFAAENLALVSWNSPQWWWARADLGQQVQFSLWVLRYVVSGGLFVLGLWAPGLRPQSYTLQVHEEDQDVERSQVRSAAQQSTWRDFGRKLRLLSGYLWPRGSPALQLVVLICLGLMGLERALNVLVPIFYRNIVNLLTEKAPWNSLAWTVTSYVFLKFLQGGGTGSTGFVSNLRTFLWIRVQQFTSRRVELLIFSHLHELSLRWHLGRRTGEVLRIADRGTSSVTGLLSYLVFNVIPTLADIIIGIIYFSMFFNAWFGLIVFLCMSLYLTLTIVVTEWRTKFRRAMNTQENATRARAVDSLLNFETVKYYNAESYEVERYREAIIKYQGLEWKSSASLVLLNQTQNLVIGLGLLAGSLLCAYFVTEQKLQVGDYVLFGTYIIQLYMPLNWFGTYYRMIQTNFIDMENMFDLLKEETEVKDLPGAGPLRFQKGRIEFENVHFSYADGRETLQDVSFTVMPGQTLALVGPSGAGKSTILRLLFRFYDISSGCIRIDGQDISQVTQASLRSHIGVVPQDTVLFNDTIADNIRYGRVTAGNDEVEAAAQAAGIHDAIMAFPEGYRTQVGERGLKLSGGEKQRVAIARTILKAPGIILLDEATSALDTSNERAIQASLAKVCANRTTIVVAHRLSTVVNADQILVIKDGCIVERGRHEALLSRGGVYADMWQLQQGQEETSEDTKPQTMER
p-CIP stab down – p/CIP-EGFP fusion destabilizers, primary screen, fluorescence, F442A cells | 16 h | Q05BA5 | hit rate 0.01% among 290,000 | decrease of EGFP signal, % at 10 µM;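 active = EGFP signal decrease of at least 30% at 10 µM or well 3 SD below plate mean, unless failing retest; inactive = the rest, including hits failing retest or dose response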
KCC2 mod – KCC2 cotransporter modulators, thallium flux, primary screen, cell-based, HEK293 KCC2, FluoZin-2 fluorescence, MLSMR; Solute carrier family 12 member 5 (Homo sapiens), Q9H2X9; KCC2 cells, thallium flux FluoZin-2 fluorescence; B-score of Tl+ flux slope (higher = more flux/activation; lower = inhibition) at 10 µM; hit rate 2.2% among 190,000;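 active = thallium flux slope and its plate-corrected score both differing from the plate sample mean at a set confidence after two filtering rounds, in either direction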;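 also: slope of fluorescence scaled to starting intensity during 10 to 20 s after thallium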
V-ATPase pHluor – regulators of yeast V-ATPase proton pumping, primary screen, pHLuorin cytosolic pH fluorescence | S. cerevisiae | response, % at 10 µM | hit rate 0.37% among 350,000 | AID 504577, 2011; in the data active = response mostly above about 7.3%, no sharp cut-off; inactive = mostly below about 5.4%; also: actives read high
Dynein transport – inhibitors of GR-EGFP nuclear translocation, primary screen, dynein cargo transport inhibitor project, imaging, high-content, 3617.4 mouse cells; test concentration mostly 20 µM; stimulated with dexamethasone, 1 µM; hits give low values; AID 1381, 2008; hit rate 0.47% among 220,000; z-score, hits read low;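 active = plate z-score of nuclear minus cytoplasmic receptor signal below a set negative limit, without overly bright fluorescence or cell loss, cut at about -3.5 in these data, passing the limit was not always enough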;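 also: z-score of nuclear minus cytoplasmic ring GR-EGFP intensity difference per well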
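Buffer or medium: tet-free, stripped-serum medium; Also added: dexamethasone, 1.0 µM final; Technique: high-content fluorescence imaging after fixation; Times: 48 h induction, 1 h compound, 30 min dex at 37 °C; Read-out: per-cell GR-EGFP intensity, nucleus versus surrounding cytoplasmic ring, well-averaged.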
Dynein confirm – dynein cargo transport inhibitors, GR-EGFP translocation, confirmation, imaging, high-content imaging, GR-EGFP cells; shares compounds with Dynein transport; 3617.4 GR-EGFP nuclear translocation imaging, dexamethasone-induced; calls only at 20 µM; hit rate 69% among 1,000; AID 463116, 2010;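 active = inhibition of receptor movement into the nucleus at or above a set limit in both runs, with normal cell brightness and cell count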;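 also: dexamethasone at 1 µM final in well for 30 min; nuclear minus cytoplasmic GR-EGFP mean intensity difference in channel 2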
Starred values were filed as active, the others as inactive; i = inactive; . = not tested or not shown; + = active, no number; ! = not active in a repeat.

SMILES	ABCB6 inh MLPCN	p-CIP stab down	KCC2 mod	V-ATPase pHluor	Dynein transport	Dynein confirm
CC(C)c1ccc(N2C(=O)NC(=O)/C(=C/C=C/c3ccco3)C2=O)cc1	88	-18	-1.2	-3	-0.068	.
CCOc1ccc(N2C(=O)/C(=C\c3cccs3)C(=O)NC2=S)cc1	.	-10	0.98	.	-4.4*	+
CN1C2CCC1/C(=C/c1ccccn1)C(=O)/C2=C\c1ccccn1	96	-18	.	-2	-3.6*	.
O=c1cc(C(F)(F)F)c2cc3c4c(c2o1)CCCN4CCC3	168	-199	i	-1	-4.8*	+
O=C1NC(=O)N(Cc2ccc(F)cc2)C(=O)/C1=C\C=C\c1ccco1	95	-68	2	0	-5.1*	+
COc1ccc(N2C(=O)NC(=O)/C(=C\c3ccccc3[N+](=O)[O-])C2=O)cc1	93	2	.	0	0.12	.
CN1CCN(C(=O)COc2ccc(S(=O)(=O)Nc3ccc(Cl)cc3)cc2)CC1	100	.	.	-1	.	.
S=C1CN=C(c2ccccc2Cl)c2cc(Cl)ccc2N1	82	-8	5.8*	1	0.34	.
C=CCn1c(O)c(C=NC2CCN(Cc3ccccc3)CC2)c(=O)[nH]c1=O	101	-10	0.0067	2	-0.28	.
CC/C(=C\C=C\[C@@H]1C=C[C@@H]2CCC[C@H]2[C@@H]1C(=O)c1ccc[nH]1)[C@@H]1O[C@@H]([C@@H](C)C(=O)O)CC[C@@H]1C	.	0	3.4*	.	1	.
Cc1cc(C)cc(N2C(=O)NC(=O)/C(=C\C=C\c3ccco3)C2=O)c1	99	-21	0.51	2	-4.5*	+
COC(=O)C[C@]1(C(=O)OC)CN(C#N)N(c2ccc(Cl)cc2)C12c1ccccc1-c1ccccc12	81	18	0.9	-6	-4.4*	.
O=C(OCC(=O)c1ccc([N+](=O)[O-])cc1)/C(=C/c1ccc(Cl)cc1)NC(=O)c1ccccc1	95	0	-1.5	1	0.28	.
Cc1cc2c(C(C)C)c(O)c(O)c(C=O)c2c(O)c1-c1c(C)cc2c(C(C)C)c(O)c(O)c(C=O)c2c1O	92	-2	-7.2*!	.	0.28	.
Cc1ccc(NC(=O)CC[C@H]2O[C@@H](n3cnc4c(NC(=O)c5ccccc5)ncnc43)[C@H](O)[C@@H]2O)cc1C	99	.	.	.	.	.
COc1ccc(OC)c(C(O)C(C)N)c1 (stereo unspecified)	98	2	-0.7	-3	0.05	.
CCc1ccc(N2C(=O)NC(=O)/C(=C\C=C\c3ccco3)C2=O)cc1	98	-33	0.36	0	-3.9*	+
COc1ccc(C(O)CNC(C)C)c(F)c1OC (stereo unspecified)	102	.	.	27*	.	.
CCN(CC(=O)Nc1ccc(C#N)c(Cl)c1)CC(=O)NC1CCS(=O)(=O)C1 (stereo unspecified)	98	.	.	6	.	.
S=C(NCCc1ccccc1)N1Cc2cc(N3CCCCC3)ccc2-n2nncc2C1	96	.	.	.	.	.
O=C1CSC2N1CCNC21CCCCC1 (stereo unspecified)	105	10	-0.032	-3	-0.062	.
Cc1sc2ncn(CC(=O)NCCCC(=O)N3CCC4(CC3)OCCO4)c(=O)c2c1C	101	-3	-0.21	4	-0.82	.
O=[N+]([O-])c1ccc(NCc2ccccc2)c2nonc12	.	-32	i	.	-6.8*	+
CN1C(=O)NC(=O)/C(=C/c2ccc([N+](=O)[O-])s2)C1=O	101	-20	0.033	130*	-5.5*	+
COc1cc2c3c(c1OC)-c1cc(O)ccc1CC3NCC2 (stereo unspecified)	102	-10	-1.2	2	-0.53	.
SMILES	ABCB6 inh MLPCN	p-CIP stab down	KCC2 mod	V-ATPase pHluor	Dynein transport	Dynein confirm
Cc1ccc(N2C(=O)NC(=O)/C(=C/C=C/c3ccco3)C2=O)cc1	96	-19	-0.29	9	-4.5*	+
CCN1C(=O)CC(=O)N(CC)C1=S	94	.	.	-1	.	.
C=C1C(=O)OC2CC3(C)OC3CCC(C)=CC(OC(C)=O)C12 (stereo unspecified)	100	.	.	1	.	.
O=c1[nH]sc2cc(F)ccc12	97	-17	1.6	-4	-4.9*	+
COc1ccc(OC)c(N2C(=O)NC(=O)/C(=C\c3ccc([N+](=O)[O-])s3)C2=O)c1	103	-10	-0.75	133*	-5.6*	+
C[C@]12CCC3C(CC[C@H]4C[C@H](O)CC[C@]34C)C1CC(=O)[C@@H]2O (stereo partly specified)	98	.	.	13*	.	.
Cc1cc2c(C(F)(F)F)cc(=O)oc2c2c1NCCC2	95	-78	.	-2	0.12	.
CN1/C(=C\C=C2C(=O)NC(=S)NC2=O)C(C)(C)c2ccccc21	125	-803	-4.6*	1	0.81	.
C=C1C(=O)OC2CC3(C)OC3C3OC3C3=CC(OC3=O)C12 (stereo unspecified)	36*	.	.	.	.	.
O=C1NC(=O)N(c2ccccc2)C(=O)/C1=C\C=C\c1ccccc1	100	-19	.	8	-6*	+
Nc1cccc2c1Cc1cc([N+](=O)[O-])ccc1-2	99	.	.	1	.	.
COC(=O)[C@@H]1[C@@H](C(=O)OC)C2(c3ccccc3-c3ccccc32)N(c2ccc(Cl)cc2)N1C#N	87	-6	1.9	-5	1.3	.
CN1C(=O)NC(=O)/C(=C/c2ccc([N+](=O)[O-])o2)C1=O	.	-11	-0.13	3	-0.24	.
O=C1NC(=O)N(c2ccccc2)C(=O)/C1=C\c1ccc([N+](=O)[O-])o1	.	-10	-0.37	.	0.073	.
O=C(N/N=C/c1c(O)n(C2CCCCC2)c(=S)[nH]c1=O)c1ccccc1	12*	-2	.	-1	.	.
c1ccc(C2(NC3=NCCO3)CCCCC2)cc1	97	.	.	-2	.	.
CCC1(CCCC(=O)c2ccc(F)cc2)C(=O)NC(=S)NC1=O	100	-7	-2.7	-1	0.24	.
CCOC(=O)[C@]12Cc3cc(Cl)ccc3[C@H]1N(C1CCCCC1)C(=O)c1ccccc12	101	.	.	.	.	.
O=C1NC(=O)N(c2ccccc2)C(=O)/C1=C\c1ccc([N+](=O)[O-])s1	.	-25	1.2	136*	-6*	+
